Published values collected from several papers.
Protocols differ between the studies behind these lines.
Target: Dual specificity protein kinase CLK3 (CLK3, Homo sapiens, UniProt P49761)

Compound	effect on	mode	method	tested at	measurement	value
CO[C@@H](C)c1c(Nc2ccc([C@H](N(C)C(=O)C3CCS(=O)(=O)CC3)C(F)(F)F)cc2)cnc2cc(Cl)nn12	cell-free assay	–	competition with immobilised ligand	1 µM	remaining binding	87%
COc1cc(Cl)c(C(=O)N[C@@H](CN[C@H]2CC[C@@H](N)CC2)Cc2ccc(C#N)cc2)cc1-c1ccc(CN[C@H](C)c2ccc(C)cc2)o1	enzyme activity	inhibitor	–	1 µM	remaining activity	99%
Cn1c2c(c3ccc(Cl)c(Cl)c31)C(C#N)C1(CCOCC1)NC2=O (stereo not shown)	thermal stability	–	DSF	10 µM	ΔTm	0.1 °C
CC/C(=N\NC(=O)NCc1cccc(O)c1)c1ccc(O)c(C)c1O	enzyme activity	inhibitor	–	0.1 µM	inhibition	-1.4%
CN(C)c1ncnc(-c2ccc3nc(Nc4cc(CN5CCN(C(=O)CC(F)(F)F)CC5)ccn4)[nH]c3c2)c1Cl	cell-free assay	–	competition with immobilised ligand	1 µM	remaining binding	100%
CCC1(CC)NC(=O)c2c(c3ccc(Cl)c(Cl)c3n2C)C1C#N (stereo not shown)	thermal stability	–	DSF	10 µM	ΔTm	0.3 °C
COc1cc2ncnc(Nc3ccc(Oc4ccccc4)cc3C)c2cc1OC	enzyme activity	inhibitor	–	1 µM	inhibition	5%
CCN(CC)c1ccc(C2=NNC(=O)CC2C)cc1[N+](=O)[O-] (stereo not shown)	enzyme activity	inhibitor	–	10 µM	remaining activity	85%
CCCOc1ccc(OC)c(F)c1C(=O)c1ccc(C(=O)N[C@@H]2CNC[C@H]2NC(=O)c2ccc3[nH]ncc3c2)cc1	enzyme activity	inhibitor	–	10 µM	remaining activity	105%
CC(=O)C1=C(C)N(c2cccc(C(F)(F)F)c2)C(=O)N[C@@H]1c1ccc(C#N)nc1	cell-free assay	–	competition with immobilised ligand	1 µM	remaining binding	100%
CCCS(=O)(=O)Nc1ccc(F)c(C(=O)c2c[nH]c3ncc(-c4ccc(Cl)cc4)cc23)c1F	enzyme activity	inhibitor	–	1 µM	inhibition	< 10%
CC(C)(C)c1nc(-c2cccc(NS(=O)(=O)c3c(F)cccc3F)c2F)c(-c2ccnc(N)n2)s1	enzyme activity	inhibitor	radiometric	1 µM	remaining activity	74%
Cc1ccc(C(=O)Nc2ccc(CN3CCN(C)CC3)c(C(F)(F)F)c2)cc1C#Cc1cnc2cccnn12	enzyme activity	inhibitor	–	23.5 nM	remaining activity	77%
Cc1ccc(NC(=O)c2ccc(C)c(C(F)(F)F)c2)cc1C#Cc1nn(C2CCC(O)CC2)c2ncnc(N)c12 (stereo not shown)	cell-free assay	–	–	10 µM	remaining signal	83%
Oc1cccc(-c2nc(N3CCOCC3)c3oc4ncccc4c3n2)c1	cell-free assay	–	–	0.5 µM	remaining signal	93.1%
Cn1c2c(c3ccc(Cl)c(Cl)c31)C(C#N)C1(CCCC1)NC2=O (stereo not shown)	thermal stability	–	DSF	10 µM	ΔTm	0.3 °C

Compound	effect on	mode	method	tested at	measurement	value
Cc1nccc(COC(=O)N2C[C@@H]3[C@@H](CNC(=O)c4ccc5[nH]nnc5c4)[C@@H]3C2)n1	cell-free assay	–	competition with immobilised ligand	1 µM	remaining binding	90%
CCN(CC)CCNC(=O)c1c(C)[nH]c(/C=C2\C(=O)Nc3ccc(F)cc32)c1C	enzyme activity	inhibitor	–	10 µM	inhibition	23%
N#CCCc1ccc2c(c1)-c1[nH]c3ccc([N+](=O)[O-])cc3c1CC(=O)N2	cell-free assay	–	–	0.5 µM	remaining signal	108%
Nc1cnc(N2CCc3cc(S(=O)(=O)Nc4c(F)cc(Cl)cc4F)cc(N4CCCC4=O)c32)nc1	cell-free assay	–	competition with immobilised ligand	1 µM	remaining binding	74%
CNC(=O)c1cc(Oc2ccc(NC(=O)Nc3ccc(Cl)c(C(F)(F)F)c3)cc2)ccn1	enzyme activity	inhibitor	–	0.3 µM	inhibition	-1%
Cc1sc(C(=O)NC2COC2)cc1-n1cc(NC(=O)Nc2c(F)cccc2Cl)cn1	enzyme activity	inhibitor	–	10 µM	remaining activity	99.6%
CCS(=O)(=O)c1cc2cc(C[C@](O)(CC(C)(C)c3ccc(F)cc3C(N)=O)C(F)(F)F)[nH]c2cn1	cell-free assay	–	competition with immobilised ligand	1 µM	remaining binding	100%
Cn1c2c(Cl)c(Cl)ccc2c2cc[nH]c(=O)c21	thermal stability	–	DSF	10 µM	ΔTm	1.5 °C
Cc1cnc(NC2CCOCC2)nc1-n1cnc(C(=O)NC(CN)c2cc(F)cc(Cl)c2)c1 (stereo not shown)	enzyme activity	inhibitor	radiometric	1 µM	remaining activity	99%
C[S+]([O-])c1ccc(-c2nc(-c3ccncc3)c(-c3ccc(F)cc3)[nH]2)cc1 (stereo not shown)	cell-free assay	–	–	0.5 µM	remaining signal	99.1%
O=C(N[C@H]1CCCCC/C=C\C2C[C@@]2(C(=O)O)NC(=O)[C@@H]2C[C@@H](Oc3ccncc3)CN2C1=O)OC1CCCC1 (stereo partly shown)	binding	–	competition with immobilised ligand	1 µM	remaining binding	93%
Clc1ccc(Nc2nnc(Cc3ccncc3)c3ccccc23)cc1	cell-free assay	–	–	0.5 µM	remaining signal	105%
C[C@H](NC(=O)c1cnc2n1[C@](C)(Cc1ccc(C#N)cc1)C(=O)N2c1cc(Cl)c(F)c(Cl)c1)C(=O)NC1(c2ccccn2)CC1	cell-free assay	–	competition with immobilised ligand	1 µM	remaining binding	96%
Cc1ccc(Nc2nccc(N(C)c3ccc4c(C)n(C)nc4c3)n2)cc1S(N)(=O)=O	enzyme activity	inhibitor	–	0.3 µM	inhibition	2%
COc1cc2c(Nc3ccc(Br)cc3F)ncnc2cc1OCC1CCN(C)CC1	cell-free assay	–	–	0.5 µM	remaining signal	100%
